The source of these data is publication PMC9868102 (Cell chemical biology, 2023).

Entries after “also recorded” stand apart in the source; their conditions may differ.

For one assay, the system named is wild-type BMDCs. Nature of the assay: Uptake by BMDCs from wild-type mice. In kind it is cell-based, mouse. The essentials: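 Bone marrow flushed from tibia and femur of female C57BL6 or TG2-knockout mice, red cells removed. Cells seeded at 2x10^6 per 10-cm dish in RPMI/10% FBS with 10 ng/mL GM-CSF, fed on days 3 and 6, suspension cells harvested day 8. Probed with HB230 or Cy5-33mer; confocal, DAPI counterstain.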

In assay [1] the test system is wild-type bone marrow derived macrophages (BMM). The experiment in a line: Uptake by bone marrow derived macrophages from wild-type mice. The format is cell-based, mouse. Particulars: ± α2M; triplicates. The essentials:
(§1)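 Bone marrow from female C57BL6 or TG2-knockout mice, red cells removed, plated at 8x10^6 cells in RPMI/10% FBS with 20 ng/mL M-CSF. Fed on days 2 and 4, adherent cells harvested with 5 mM EDTA on day 5. Cy5-33mer uptake imaged by confocal; triplicates, mean ± SD.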

In another assay the test system is TG2-knockout BMM. Nature of the assay: Uptake by bone marrow derived macrophages from TG2-knockout mice. The format is cell-based, mouse. The settings on record: triplicates. The essentials: as §1
The target in a further assay is T1, human TG2 (Homo sapiens, UniProt P21980).
T1 sequence (P21980 1-687): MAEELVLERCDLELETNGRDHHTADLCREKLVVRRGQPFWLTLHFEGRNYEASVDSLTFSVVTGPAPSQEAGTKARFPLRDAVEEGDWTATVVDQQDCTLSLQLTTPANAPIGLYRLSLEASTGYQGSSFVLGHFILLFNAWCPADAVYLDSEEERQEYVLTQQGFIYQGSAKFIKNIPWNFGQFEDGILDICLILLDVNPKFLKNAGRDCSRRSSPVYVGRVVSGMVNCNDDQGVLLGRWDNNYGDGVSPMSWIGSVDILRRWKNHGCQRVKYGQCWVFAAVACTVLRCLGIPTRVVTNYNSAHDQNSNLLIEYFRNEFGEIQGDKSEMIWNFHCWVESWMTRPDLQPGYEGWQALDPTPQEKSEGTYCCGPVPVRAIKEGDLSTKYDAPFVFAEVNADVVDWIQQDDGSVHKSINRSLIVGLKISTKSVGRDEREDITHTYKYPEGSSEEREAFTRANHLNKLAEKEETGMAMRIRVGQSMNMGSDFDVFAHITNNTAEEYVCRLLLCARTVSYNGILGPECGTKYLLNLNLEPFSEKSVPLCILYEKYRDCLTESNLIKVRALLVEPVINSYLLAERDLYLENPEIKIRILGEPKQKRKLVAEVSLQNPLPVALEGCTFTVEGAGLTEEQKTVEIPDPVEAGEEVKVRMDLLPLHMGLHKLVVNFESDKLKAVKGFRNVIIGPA
Nature of the assay: TG2 steady-state kinetics of substrates, wild-type TG2 ± α2M and vs pH. In kind it is biochemical. Particulars: kcat of AC-PQLPF-NH2. The essentials:
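His6-tagged human TG2 from E. coli BL21(DE3) was purified by Ni-NTA and anion exchange, reduced, and desalted into PBS. It was assayed at 1 μM final, ± recombinant human α2M (Expi293F-expressed), with GDH/α-ketoglutarate/NADH coupling in 200 mM MOPS pH 7.2 with 5 mM CaCl2. Substrate was Ac-PQLPF-NH2 unless otherwise specified. Absorbance at 340 nm was followed for 60 min at 25 °C. Steady-state rates came from linear progress-curve slopes; triplicate.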

Assay [2] concerns the target T2, TG2 derivative lacking the C-terminal β-barrel domain (Homo sapiens, UniProt P21980).
T2 sequence (P21980 1-586): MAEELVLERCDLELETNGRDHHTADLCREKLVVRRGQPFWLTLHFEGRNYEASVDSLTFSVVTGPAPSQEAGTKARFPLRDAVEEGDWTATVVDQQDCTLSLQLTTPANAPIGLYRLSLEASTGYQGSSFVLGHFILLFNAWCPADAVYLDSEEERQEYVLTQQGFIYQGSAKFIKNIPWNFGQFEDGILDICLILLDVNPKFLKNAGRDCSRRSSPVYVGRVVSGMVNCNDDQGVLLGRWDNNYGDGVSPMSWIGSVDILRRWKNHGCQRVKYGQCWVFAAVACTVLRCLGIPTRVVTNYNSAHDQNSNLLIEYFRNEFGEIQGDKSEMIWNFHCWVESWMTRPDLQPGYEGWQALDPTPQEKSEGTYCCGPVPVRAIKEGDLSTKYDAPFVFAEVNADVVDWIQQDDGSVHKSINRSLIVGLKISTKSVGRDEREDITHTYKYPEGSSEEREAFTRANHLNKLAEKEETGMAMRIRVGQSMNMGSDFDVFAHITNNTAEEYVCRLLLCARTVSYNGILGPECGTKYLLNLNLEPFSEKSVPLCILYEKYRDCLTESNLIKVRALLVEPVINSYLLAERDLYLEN
Nature of the assay: Kinetics of truncated TG2 lacking the C-terminal β-barrel domain. The format is biochemical. Particulars: TG2 derivatives lacking the C-terminal β-barrel domain. The procedure, abridged:
(§2)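 Truncated human TG2 constructs with N-terminal His tags (residues 1-586 lacking β2; residues 1-460 lacking β1 and β2) were expressed in Rosetta2 E. coli and purified by Ni, anion exchange and SEC. The assay was GDH-coupled: 200 mM MOPS pH 7.2, 5 mM CaCl2, 10 mM α-ketoglutarate, 18 U/mL GDH, 0.5 mM NADH and Ac-PQLPF-NH2. Reduced enzyme was at 1 μM final, ± Expi293F-expressed human α2M. NADH loss was read at 340 nm for 60 min at 25 °C. Rates came from linear slopes; triplicate.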

The target in assay [3] is T3, TG2 derivative harboring the N-terminal and catalytic domains but lacking both β-barrel domains (Homo sapiens, UniProt P21980).
T3 sequence (P21980 1-460): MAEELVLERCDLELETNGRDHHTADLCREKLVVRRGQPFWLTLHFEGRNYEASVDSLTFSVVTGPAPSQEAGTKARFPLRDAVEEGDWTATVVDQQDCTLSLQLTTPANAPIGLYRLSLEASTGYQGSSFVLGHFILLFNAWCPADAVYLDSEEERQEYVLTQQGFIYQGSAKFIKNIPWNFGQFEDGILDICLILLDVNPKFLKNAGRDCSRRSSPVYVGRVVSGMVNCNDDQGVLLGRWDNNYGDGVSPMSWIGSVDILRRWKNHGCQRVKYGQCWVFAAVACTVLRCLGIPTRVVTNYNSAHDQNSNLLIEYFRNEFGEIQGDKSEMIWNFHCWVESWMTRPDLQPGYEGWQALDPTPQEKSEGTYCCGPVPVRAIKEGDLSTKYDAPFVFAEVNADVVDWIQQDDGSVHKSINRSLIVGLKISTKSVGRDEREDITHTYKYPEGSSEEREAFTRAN
The experiment in a line: Kinetics of truncated TG2 lacking both β-barrel domains. In kind it is biochemical. Particulars: TG2 derivative lacking both β-barrel domains. The essentials: as §2

For another assay, the system named is NRK cells. Nature of the assay: Uptake of fluorescent TG2 probes by NRK cells. In kind it is cell-based, rat. The settings on record: HB230 1 μM. The procedure, abridged: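 NRK cells were grown in DMEM. Media were replaced, and 1 μM probe was co-incubated for 90 min with α2M at varied levels (some Alexa 555 NHS-labelled), plus TRX as specified. Cells were washed in HBSS, fixed in 2% PFA, DAPI-stained and imaged by confocal microscopy. Puncta were counted with a circularity cutoff of 0.3 and a minimum size threshold, then normalized to cell number by DAPI.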

A further assay concerns wild-type MEFs. Nature of the assay: Internalization of HB230 and α2M by wild-type MEFs. In kind it is cell-based, mouse. Particulars: α2M 100 μg/mL, HB230 10 μM, exogenous TRX and betamethasone.
The next assay relates to LRP-1 knock-out MEFs. Nature of the assay: Internalization of HB230 and α2M by LRP-1 knock-out MEFs. In kind it is cell-based, mouse. The settings on record: α2M 100 μg/mL, HB230 10 μM, exogenous TRX and betamethasone.
In assay [4] the test system is 9022 cells (HLA-DQ2 homozygous B-cell line). Nature of the assay: Cell surface presentation by HLA-DQ2 expressing 9022 B cells. The format is cell-based, human. Particulars: 100 nM TG2; 150 cells from 2-4 frames of 3-6 replicates. The essentials:
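EBV-immortalised HLA-DQ2-homozygous B cells in RPMI with 10% FBS and 1% PenStrep, pelleted, resuspended and left 20 min at 37 °C to adhere on poly-L-lysine-coated glass. Cy5-33mer, α2M and 100 nM recombinant human TG2 (E. coli, His6) added for 2.5 h. Anti-HLA-DQ2 (1:50) then Alexa 488 secondary, each 20 min on ice, fixed, DAPI, confocal. Cells with surface HLA-DQ2/Cy5 overlay scored; 2-4 frames of 3-6 replicates.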

For a further assay, the system named is transglutaminase-2 (TG2). The experiment in a line: Bio-layer interferometry of α2M-TG2 interaction. In kind it is binding. Particulars: preliminary efforts. In general terms: Biolayer interferometry detects binding as a change in optical thickness at a sensor tip.

Regarding “H-LQLQPFPQPQLPYPQPQLPYPQPQLPYPQPQPF-Rink resin [SulfoCy5-native-33mer]”, the “uptake by wild-type BMDCs” value in the assay on wild-type BMDCs was “take up HB230 and 33mer”. In addition, the “uptake by wild-type BMM” value in [1] is listed as “robustly internalized the 33mer in the presence, but not absence, of α2M”. The “uptake by TG2-knockout BMM” value in the assay on TG2-knockout BMM is reported as “do not internalize 33mer”.
For the substance “α2M: ~800 kDa homotetrameric pan-protease inhibitor”, the “inhibition of TG2 by α2M, mechanism” value in the assay with human TG2 was “non-competitive inhibition mechanism of TG2 by α2M”. Further, the “inhibition of truncated TG2 by α2M” value in [2] and in [3] was “Inhibition was abolished” in each case. Further, the “α2M concentration up to which HB230 uptake increases (saturation)” value with NRK cells (90 min) is reported as ~ 100 μg/mL. Further, the “effect of α2M on HB230 uptake” value in the assay on NRK cells (α2M supplementation) was “strong dose-dependent increase in uptake of HB230; also recorded: predominantly appeared to affect the size and number of the larger puncta”. For the same substance, the “internalization by wild-type MEFs” value in the assay on wild-type MEFs is recorded as “readily internalize”. Moreover, the “internalization by LRP-1 knock-out MEFs” value with LRP-1 knock-out MEFs was “markedly reduced uptake”. Moreover, in assay [4], the “effect of α2M on cell surface 33mer” value is on record as “enhanced upon addition of exogenous α2M; also recorded: the number of cells displaying gluten peptides on their surface increases”. The “detection of α2M-TG2 interaction” value with transglutaminase-2 (TG2) is reported as “unsuccessful”.
